# Test results: ChEMBL document CHEMBL3877261, “New azepino[4,3-b]indole derivatives as nanomolar selective inhibitors of human butyrylcholinesterase showing protective effects against NMDA-induced neurotoxicity” (Eur J Med Chem, 2017)
# The source made the active and inactive calls. No cut-off for these calls is given here.
# How the values were obtained:
# [1] = target: Acetylcholinesterase (Electrophorus electricus, UniProt O42275); test: Inhibition of electric eel AChE pretreated for 20 mins followed by acetylthiocholine iodide substrate addition measured for 5 mins by Ellman's method
# Acetylcholinesterase (Electrophorus electricus, UniProt O42275), sequence (O42275 whole entry): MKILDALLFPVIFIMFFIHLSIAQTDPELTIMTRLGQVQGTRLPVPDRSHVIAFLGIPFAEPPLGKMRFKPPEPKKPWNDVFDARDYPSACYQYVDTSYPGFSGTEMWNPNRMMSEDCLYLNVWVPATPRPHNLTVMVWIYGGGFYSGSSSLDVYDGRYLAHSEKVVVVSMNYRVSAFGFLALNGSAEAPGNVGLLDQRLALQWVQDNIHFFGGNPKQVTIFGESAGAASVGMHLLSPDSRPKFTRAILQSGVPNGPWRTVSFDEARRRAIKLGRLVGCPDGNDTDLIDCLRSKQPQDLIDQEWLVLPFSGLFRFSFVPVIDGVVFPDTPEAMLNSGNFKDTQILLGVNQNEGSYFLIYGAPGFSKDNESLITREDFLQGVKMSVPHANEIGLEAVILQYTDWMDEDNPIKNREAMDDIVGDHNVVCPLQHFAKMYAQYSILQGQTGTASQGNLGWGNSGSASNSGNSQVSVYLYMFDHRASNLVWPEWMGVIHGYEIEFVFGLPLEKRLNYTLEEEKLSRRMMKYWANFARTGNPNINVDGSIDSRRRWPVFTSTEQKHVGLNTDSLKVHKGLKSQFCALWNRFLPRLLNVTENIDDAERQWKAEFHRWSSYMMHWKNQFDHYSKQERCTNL
# [2] = target: T1, Cholinesterase (Equus caballus, UniProt P81908); test: Inhibition of horse serum BChE pretreated for 20 mins followed by butyrylthiocholine iodide substrate addition measured for 5 mins by Ellman's method
# T1 sequence (P81908 whole entry): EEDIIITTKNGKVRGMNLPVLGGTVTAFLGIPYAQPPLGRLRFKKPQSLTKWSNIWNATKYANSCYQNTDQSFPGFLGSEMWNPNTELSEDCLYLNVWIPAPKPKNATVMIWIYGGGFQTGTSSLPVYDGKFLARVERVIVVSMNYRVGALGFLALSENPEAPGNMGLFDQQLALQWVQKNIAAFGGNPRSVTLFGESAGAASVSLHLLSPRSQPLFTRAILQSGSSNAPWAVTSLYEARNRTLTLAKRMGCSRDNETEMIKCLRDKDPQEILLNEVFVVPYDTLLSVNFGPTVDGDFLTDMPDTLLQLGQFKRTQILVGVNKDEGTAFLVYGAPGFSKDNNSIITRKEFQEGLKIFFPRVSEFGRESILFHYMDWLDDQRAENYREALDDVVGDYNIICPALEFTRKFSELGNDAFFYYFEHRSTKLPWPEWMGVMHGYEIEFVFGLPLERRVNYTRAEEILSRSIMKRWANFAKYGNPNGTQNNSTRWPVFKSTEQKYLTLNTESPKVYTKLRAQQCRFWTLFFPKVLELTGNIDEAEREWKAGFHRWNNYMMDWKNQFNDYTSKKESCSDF
# [3] = Neuroprotective activity against NMDA-induced toxicity in human SH-SY5Y cells assessed as cell viability at 5 uM incubated for 48 hrs by MTT assay relative to control; format: functional; conditions: read-out: Activity
# Procedure, shortened: (§1)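 SH-SY5Y in DMEM with 2% FBS, seeded ~5,000 cells/well and grown 1 day. Co-exposed 48 h at 37 °C to NMDA (250 µM final) plus test compound. MTT (0.5% w/v) added for 4 h, formazan dissolved in DMSO/ethanol 1:1, absorbance read. Triplicates as % of untreated control, mean ± SEM; one-way ANOVA with Dunnett's test.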
# [4] = target: T2, Acetylcholinesterase (Homo sapiens, UniProt P22303); test: Inhibition of human AChE pretreated for 20 mins followed by acetylthiocholine iodide substrate addition measured for 5 mins by Ellman's method
# T2 sequence (P22303 whole entry): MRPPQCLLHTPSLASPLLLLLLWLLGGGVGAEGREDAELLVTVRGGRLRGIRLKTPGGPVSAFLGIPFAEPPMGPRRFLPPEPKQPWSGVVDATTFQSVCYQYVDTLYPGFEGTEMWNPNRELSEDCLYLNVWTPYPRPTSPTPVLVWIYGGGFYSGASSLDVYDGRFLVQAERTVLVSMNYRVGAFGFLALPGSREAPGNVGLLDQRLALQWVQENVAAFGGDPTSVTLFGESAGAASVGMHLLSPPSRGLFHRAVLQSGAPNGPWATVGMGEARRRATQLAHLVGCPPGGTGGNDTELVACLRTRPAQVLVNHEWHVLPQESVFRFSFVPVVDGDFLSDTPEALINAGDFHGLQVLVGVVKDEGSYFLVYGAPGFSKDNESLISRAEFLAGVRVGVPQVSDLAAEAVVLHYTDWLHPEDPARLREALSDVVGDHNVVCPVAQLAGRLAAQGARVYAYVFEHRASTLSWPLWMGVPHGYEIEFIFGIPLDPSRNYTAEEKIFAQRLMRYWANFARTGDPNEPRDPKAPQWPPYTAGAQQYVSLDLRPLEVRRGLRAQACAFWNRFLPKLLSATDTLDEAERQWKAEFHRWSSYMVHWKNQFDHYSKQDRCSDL
# Procedure, shortened: (§2)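 Ellman colorimetric assay with DTNB (3.3 mM stock, pH 7.0 PB). Test compound (five to seven concentrations, 1×10^-4 to 1×10^-9 M; or single 10 µM point) preincubated with enzyme 20 min at 25 °C in 0.1 M PB pH 8.0. Rate followed at 412 nm for 5.0 min after adding thiocholine substrate (0.05 mM). IC50 by nonlinear regression, mean of ≥3 independent determinations.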
# [5] = target: Cholinesterase (Homo sapiens, UniProt P06276); test: Inhibition of human BChE pretreated for 20 mins followed by butyrylthiocholine iodide substrate addition measured for 5 mins by Ellman's method; procedure, shortened: as §2
# Cholinesterase (Homo sapiens, UniProt P06276), sequence (P06276 whole entry): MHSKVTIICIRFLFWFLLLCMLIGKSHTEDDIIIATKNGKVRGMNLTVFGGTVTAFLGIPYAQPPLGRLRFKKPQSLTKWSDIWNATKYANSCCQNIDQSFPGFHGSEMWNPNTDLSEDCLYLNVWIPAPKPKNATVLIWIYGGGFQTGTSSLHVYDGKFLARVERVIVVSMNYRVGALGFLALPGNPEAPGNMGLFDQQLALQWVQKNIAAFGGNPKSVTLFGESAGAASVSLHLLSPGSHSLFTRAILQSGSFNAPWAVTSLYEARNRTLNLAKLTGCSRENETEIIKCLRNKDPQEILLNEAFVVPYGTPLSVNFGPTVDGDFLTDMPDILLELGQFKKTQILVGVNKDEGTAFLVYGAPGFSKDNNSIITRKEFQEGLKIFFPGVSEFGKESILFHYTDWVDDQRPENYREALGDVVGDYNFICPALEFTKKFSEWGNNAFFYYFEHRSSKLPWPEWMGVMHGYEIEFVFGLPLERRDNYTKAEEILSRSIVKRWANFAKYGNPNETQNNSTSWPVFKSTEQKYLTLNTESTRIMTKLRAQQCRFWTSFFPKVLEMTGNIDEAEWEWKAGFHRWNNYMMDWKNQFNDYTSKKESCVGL
# [6] = Neurotoxicity against human SH-SY5Y cells assessed as growth inhibition measured after 48 hrs by MTT assay; format: toxicity, cell-based; conditions: for GI50 at 48 h: SH-SY5Y cells; for growth inhibition (GI): sh-sy5y, 48 h
# Procedure, shortened: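 SH-SY5Y grown in DMEM/10% FBS, then treated in reduced-serum (2% FBS) medium. Compounds from 20 mM DMSO stock, tested at 0.1-1000 µM for 48 h after 1-day attachment at ~5,000 cells/well. MTT 4 h, DMSO/ethanol solubilization, absorbance. Triplicate wells, % of untreated control. GI50 from dose-response.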
# [7] = Neurotoxicity against human U87 cells assessed as growth inhibition measured after 48 hrs by MTT assay; format: toxicity, cell-based, U-87MG ATCC
# Procedure, shortened: (§3)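 Cells kept in DMEM with 10% FBS, 2 mM L-glutamine, penicillin/streptomycin, 37 °C, 5% CO₂. Seeded ~5,000 cells/well, 1 day, then exposed to compound at 0.1-500 µM for 48 h. MTT 0.5% (w/v) added for 4 h, formazan dissolved in DMSO/ethanol 1:1, absorbance read. Triplicates, as % of untreated control. GI50 from concentration-response curves.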
# [8] = Cytotoxicity against human MCF7 cells assessed as growth inhibition measured after 48 hrs by MTT assay; format: toxicity, cell-based; procedure, shortened: as §3
# [9] = Hepatotoxicity against human HepG2 cells assessed as growth inhibition measured after 48 hrs by MTT assay; format: toxicity, cell-based; procedure, shortened: as §3
# [10] = target: Cholinesterase (Equus caballus) (UniProt P81908); test: Inhibition of horse serum BChE at 10 uM pretreated for 20 mins followed by butyrylthiocholine iodide substrate addition measured for 5 mins by Ellman's method relative to control
# Cholinesterase (Equus caballus), sequence (P81908 whole entry): as the sequence (P81908 whole entry) above
# Procedure, shortened: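 Ellman colorimetric assay. BChE (0.9 U/mL stock in 0.1 M PB pH 8.0) with DTNB (3.3 mM stock in pH 7.0 PB plus NaHCO₃) and inhibitor (1×10^-4 to 1×10^-9 M, five to seven concentrations; or single 10 µM point) preincubated 20 min at 25 °C. Butyrylthiocholine iodide (0.05 mM stock) then added and absorbance read at 412 nm for 5.0 min. IC50 from nonlinear regression of log response curves, mean of ≥3 independent runs.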
# [11] = Neuroprotective activity against NMDA-induced toxicity in human SH-SY5Y cells assessed as cell viability at 0.5 uM incubated for 48 hrs by MTT assay relative to control; format: functional; conditions: read-out: Activity; procedure, shortened: as §1
# [12] = target: T1, Cholinesterase; test: Stability assessed as horse serum BChE mediated compound hydrolysis at 300 x 10^-6M at pH 8 measured every 5 mins for 1 hr by UV-Vis spectra analysis; format: ADME; conditions: buffer, pH 8, 1 h, 300 µM
# [13] = system: SH-SY5Y; test: Neuroprotective activity against NMDA-induced toxicity in human SH-SY5Y cells assessed as increase in cell viability at 0.5 uM incubated for 48 hrs by MTT assay; format: functional, cell-based
# Procedure, shortened: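 SH-SY5Y at ~5,000 cells/well in reduced-serum (2% FBS) medium co-exposed 48 h at 37 °C to NMDA (250 µM final) and compound. Viability by MTT, as % of NMDA-untreated cells. Mean ± SEM; one-way ANOVA with Dunnett's test, P < 0.05 significant.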
# [14] = target: T1, Cholinesterase; test: Competitive inhibition of horse serum BChE in presence of varying levels of butyrylthiocholine iodide substrate by Lineweaver-burk plot method
# Procedure, shortened: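 Lineweaver-Burk fit (1/v vs 1/[S]) using fixed enzyme at 0.09 U×mL^-1, substrate varied 25−250 µM, run without inhibitor and with inhibitor at four concentrations spanning 0.5-5.0 nM.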
# [15] = target: T2, Acetylcholinesterase; test: Inhibition of human AChE at 10 uM pretreated for 20 mins followed by acetylthiocholine iodide substrate addition measured for 5 mins by Ellman's method relative to control; procedure, shortened: as §2
# [16] = target: T1, Cholinesterase; test: Stability assessed as horse serum BChE mediated compound hydrolysis at 300 x 10^-7M at pH 8 measured every 5 mins for 1 hr by UV-Vis spectra analysis; format: ADME; conditions: buffer, pH 8, 1 h, 30 µM
compound,measurement,setting,value
CCCNC(=O)c1cn(CCc2ccccc2)c2ccccc12,IC50,[1],10.3 µM
same,IC50,[2],12.6 µM
Cc1ccc(CCn2c3c(c4ccccc42)C(=O)NCCC3)cc1,IC50,[2],68.2 µM
CCOC(=O)NCCCn1c2c(c3ccccc31)C(=O)NCCC2,IC50,[1],110 µM
same,IC50,[2],15 µM
CCOC(=O)CCCn1c2c(c3ccccc31)C(=O)NCCC2,IC50,[1],60 µM
same,IC50,[2],25.7 µM
O=C1NCCCc2c1c1ccccc1n2CCc1ccc(F)cc1,viability at 5 µM,[3],76.6%
same,IC50,[2],0.23 µM
same,IC50,[4],10 µM
same,IC50,[5],5 µM
same,GI50 at 48 h,[6],251 µM
same,growth inhibition (GI),[6],Dose-dependent effect
same,GI50 at 48 h,[7],> 500 µM
same,GI50 at 48 h,[8],> 500 µM
same,GI50 at 48 h,[9],230 µM
O=C1NCCCc2c1c1cc(F)ccc1n2CCc1ccccc1,IC50,[2],0.028 µM
O=C1NCCCc2c1c1ccccc1n2CCc1ccc(Cl)cc1,IC50,[2],1.9 µM
CC(C)CCn1c2c(c3ccccc31)C(=O)NCCC2,IC50,[1],100 µM
same,IC50,[2],22.3 µM
O/N=C1\CCCc2c1c1ccccc1n2CCc1ccccc1,inhibition,[10],5%
O=C1NCCCc2c1c1ccccc1n2Cc1ccccc1,inhibition,[10],25%
Cl.c1ccc(CCn2c3c(c4ccccc42)CNCCC3)cc1,IC50,[2],1.14 µM
same,GI50 at 48 h,[6],5.6 µM
same,growth inhibition (GI),[6],Dose-dependent effect
same,GI50 at 48 h,[7],41 µM
same,GI50 at 48 h,[8],28 µM
same,GI50 at 48 h,[9],25 µM
same,viability at 0.5 µM,[11],76%
CN1CCCc2c(c3ccccc3n2CCc2ccccc2)C1=O,IC50,[1],44.8 µM
same,inhibition,[10],10%
O=C1NCCCc2c1c1ccccc1n2CCc1ccccc1,viability at 5 µM,[3],76.9%
same,IC50,[1],20 µM
same,IC50,[2],0.024 µM
same,Stability,[12],Stable
same,IC50,[4],12.6 µM
same,IC50,[5],0.013 µM
same,GI50 at 48 h,[6],138 µM
same,growth inhibition (GI),[6],Dose-dependent effect
same,GI50 at 48 h,[7],288 µM
same,GI50 at 48 h,[8],170 µM
same,GI50 at 48 h,[9],120 µM
same,Activity,[13],Active
O=C1NCCCc2c1c1ccccc1n2CCc1cccc(F)c1,IC50,[2],0.0015 µM
same,Ki,[14],0.0007 µM
same,inhibition,[15],6%
same,IC50,[5],0.0018 µM
same,GI50 at 48 h,[6],2.61 µM
same,growth inhibition (GI),[6],Dose-dependent effect
same,GI50 at 48 h,[7],162 µM
same,GI50 at 48 h,[8],162 µM
same,GI50 at 48 h,[9],159 µM
same,viability at 0.5 µM,[11],70%
O=C1NCCCc2c1c1ccccc1n2CCCc1ccccc1,inhibition,[10],20%
CC(=O)OCCCCn1c2c(c3ccccc31)C(=O)NCCC2,IC50,[2],10.7 µM
O=C1CCCc2c(c3ccccc3n2CCc2ccccc2)N1,inhibition,[10],25%
same,Stability,[16],Stable
CC12CC3CC(C)(C1)CC(N)(C3)C2 [MEMANTINE],viability at 5 µM,[3],68%
same,GI50 at 48 h,[6],145 µM
same,growth inhibition (GI),[6],Dose-dependent effect
O=c1[nH]cc(F)c(=O)[nH]1 [FLUOROURACIL],GI50 at 48 h,[7],13 µM
same,GI50 at 48 h,[8],4.5 µM
same,GI50 at 48 h,[9],7 µM
O=C1CCCc2c1c1ccccc1n2CCc1ccccc1,IC50,[1],10 µM
same,IC50,[2],10 µM
O=C1NCCCc2c1c1ccccc1n2CCc1cccc(Cl)c1,IC50,[2],0.065 µM
